This is an account of results in ChEMBL document CHEMBL5055621, “Synthesis and Characterization of the Novel Rodent-Active and CNS-Penetrant P2X7 Receptor Antagonist Lu AF27139” (J Med Chem, 2021).

Broadly, the IC50 is the concentration that gives 50% inhibition. As usually defined, the Ki is the dissociation constant of the complex between target and ligand, obtained from inhibition or displacement. A higher Ki goes with a looser hold on the target. The CLint scaled is the rate of metabolic loss divided by the concentration. The low end stands for greater metabolic stability, the high end for faster metabolism. What is called efflux ratio is a quotient of directional permeabilities that is used to spot active efflux.

Data set [1] addresses T1, P2X purinoceptor 7 (Mus musculus, UniProt Q9Z1M0).
T1 sequence (Q9Z1M0 whole entry): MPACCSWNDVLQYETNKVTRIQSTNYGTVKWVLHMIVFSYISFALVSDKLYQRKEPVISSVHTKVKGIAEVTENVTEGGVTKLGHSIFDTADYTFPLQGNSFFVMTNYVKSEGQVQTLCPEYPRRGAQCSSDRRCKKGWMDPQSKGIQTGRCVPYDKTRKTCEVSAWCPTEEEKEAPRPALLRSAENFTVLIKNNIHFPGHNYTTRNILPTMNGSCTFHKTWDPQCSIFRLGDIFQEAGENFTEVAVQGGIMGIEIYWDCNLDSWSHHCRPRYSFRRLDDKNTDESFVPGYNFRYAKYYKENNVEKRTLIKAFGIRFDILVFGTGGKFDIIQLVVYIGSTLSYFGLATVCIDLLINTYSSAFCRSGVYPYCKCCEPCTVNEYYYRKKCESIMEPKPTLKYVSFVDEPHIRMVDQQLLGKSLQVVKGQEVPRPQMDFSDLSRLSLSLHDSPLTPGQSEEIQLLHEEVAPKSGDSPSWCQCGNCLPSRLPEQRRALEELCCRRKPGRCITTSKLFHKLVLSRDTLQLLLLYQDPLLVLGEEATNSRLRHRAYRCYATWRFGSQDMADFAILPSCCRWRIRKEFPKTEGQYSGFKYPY
Kind of data set: Antagonist activity at mouse P2X7 receptor expressed in HEK293 cells assessed as inhibition of BzATP-induced calcium-flux measured after 60 mins by FLIPR analysis. In kind it is cell-based. The method in brief: (§1)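 Stable rat or mouse P2X7 HEK293 cells in HBSS/20 mM HEPES/2.5 mM probenecid/0.05% BSA, pH 7.4, were loaded with Fluo-4 NW (37 °C 30 min, RT 30 min). After 30 min at RT, calcium fluorescence was read by FLIPR; n ≥ 3.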

Data set [2] deals with THP-1. Kind of data set: Antiinflammatory activity against human THP-1 cells assessed as reduction in LPS and BzATP-induced IL-1beta release measured after 50 mins by microplate reader. In kind it is functional, cell-based. Particulars: THP-1, 50 min. The procedure, abridged:
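THP-1 cells were differentiated with IFN-γ 10 ng/mL for 48 h and primed with LPS (100 ng/mL final) for 3.5 h at 10k cells/well. Compound was added for 20 min, then BzATP (1 mM final) for 30 min at 37 °C. Supernatant IL-1β was read by human AlphaLISA.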

The target of data set [3] is T2, P2X purinoceptor 7 (Rattus norvegicus, UniProt Q64663).
T2 sequence (Q64663 whole entry): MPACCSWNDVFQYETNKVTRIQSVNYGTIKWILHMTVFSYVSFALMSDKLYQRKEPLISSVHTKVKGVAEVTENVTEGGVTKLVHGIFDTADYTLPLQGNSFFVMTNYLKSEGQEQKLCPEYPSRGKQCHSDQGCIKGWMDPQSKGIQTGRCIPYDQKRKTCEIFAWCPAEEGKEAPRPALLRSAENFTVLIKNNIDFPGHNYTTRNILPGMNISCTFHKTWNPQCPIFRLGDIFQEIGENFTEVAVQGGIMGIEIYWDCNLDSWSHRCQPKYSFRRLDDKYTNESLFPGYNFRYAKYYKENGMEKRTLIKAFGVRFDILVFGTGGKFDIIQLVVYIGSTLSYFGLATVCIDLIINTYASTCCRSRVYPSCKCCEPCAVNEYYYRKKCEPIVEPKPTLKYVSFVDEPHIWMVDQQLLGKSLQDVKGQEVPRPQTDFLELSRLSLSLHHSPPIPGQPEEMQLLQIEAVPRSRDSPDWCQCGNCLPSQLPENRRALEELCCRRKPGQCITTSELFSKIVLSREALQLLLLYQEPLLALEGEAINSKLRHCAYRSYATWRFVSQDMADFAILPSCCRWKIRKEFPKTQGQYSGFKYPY
As to the kind of experiment: Displacement of [3H]-A-804598 from rat P2X7 receptor expressed in HEK293 cell membrane by in vitro binding assay. In kind it is cell membranes. On the technique in general: In a radioligand displacement assay an active substance lowers the binding of a labelled ligand.

In data set [4] the target is T2, P2X purinoceptor 7. As to the kind of experiment: Antagonist activity at rat P2X7 receptor expressed in HEK293 cells assessed as inhibition of BzATP-induced calcium-flux measured after 60 mins by FLIPR analysis. Format: cell-based. The procedure, abridged: as §1
For data set [5], the target named is T3, P2X purinoceptor 7 (Homo sapiens, UniProt Q99572).
T3 sequence (Q99572 whole entry): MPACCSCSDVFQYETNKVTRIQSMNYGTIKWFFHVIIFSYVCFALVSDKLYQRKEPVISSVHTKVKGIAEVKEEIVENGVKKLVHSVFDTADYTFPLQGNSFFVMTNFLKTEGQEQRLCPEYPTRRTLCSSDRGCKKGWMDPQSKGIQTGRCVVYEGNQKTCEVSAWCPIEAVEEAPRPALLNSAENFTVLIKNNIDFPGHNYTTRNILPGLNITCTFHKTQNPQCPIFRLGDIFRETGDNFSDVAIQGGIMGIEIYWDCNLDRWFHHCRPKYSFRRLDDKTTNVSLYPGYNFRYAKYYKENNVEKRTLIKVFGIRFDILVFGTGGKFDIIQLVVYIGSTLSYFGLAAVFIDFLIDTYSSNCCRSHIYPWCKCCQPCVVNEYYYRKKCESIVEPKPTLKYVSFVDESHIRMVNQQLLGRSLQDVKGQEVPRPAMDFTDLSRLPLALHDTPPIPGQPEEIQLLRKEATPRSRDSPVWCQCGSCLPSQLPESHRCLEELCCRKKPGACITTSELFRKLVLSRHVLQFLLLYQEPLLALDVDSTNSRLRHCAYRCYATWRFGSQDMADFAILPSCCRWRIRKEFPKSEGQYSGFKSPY
As to the kind of experiment: Displacement of [3H]-A-804598 from human P2X7 receptor expressed in HEK293 cell membrane by in vitro binding assay. In kind it is cell membranes.

Data set [6] can be described thus: in vitro. The note with it: human, liver microsomes. (In general: Liver microsomes are a subcellular fraction often used to study metabolism.)
Data set [7] is described as follows: Apparent permeability across apical to basolateral side in MDCK-MDR1 cells by LC-MS/MS analysis. The note with it: dog.
The target in data set [8] is T1, P2X purinoceptor 7. As to the kind of experiment: Displacement of [3H]-A-804598 from mouse P2X7 receptor expressed in HEK293 cell membrane by in vitro binding assay. Format: cell membranes.
A short description of data set [9]: Efflux ratio of permeability across basolateral to apical side over apical to basolateral side in MDCK2-MDR1 cells. Format: ADME, cell-based, Canis lupus familiaris. Particulars: dog, MDCK-MDR1. The method in brief:
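MDR1-MDCK monolayers; permeability measured in both A-to-B and B-to-A directions, in triplicate. Efflux ratio taken as B:A over A:B permeation.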

The nature of data set [10]: in vitro. Particulars: rat, liver microsomes.
The target in data set [11] is T3, P2X purinoceptor 7. Kind of data set: Antagonist activity at human P2X7 receptor expressed in HEK293 cells assessed as inhibition of BzATP-induced calcium-flux measured after 60 mins by FLIPR analysis. In kind it is cell-based.

As for `FC(F)(F)c1cccc(-c2nnnn2Cc2cccnc2)c1Cl`, the IC50 is 300 nM in data set [1], 140 nM in data set [2], 71 nM in data set [4] and 57 nM in data set [11]. Further, the Ki in data set [3] came out at 16 nM; in data set [5], 7.4 nM; in data set [8], 48 nM. Moreover, the CLint scaled at 1 h, 1 µM in [6] was 75 mL/min/kg; in data set [10], 417 mL/min/kg. Besides, the Papp A:B in data set [7] was 40 ×10⁻⁶ cm/s. Besides, in [9], the efflux ratio amounted to 0.77.

`O=C(NCC1(O)CCC(F)(F)CC1)c1cc(-c2ncc(F)cn2)ccc1Cl`: the IC50 is more than 10000 nM in data set [1] and 5500 nM in data set [4]. In data set [3], this molecule returned a Ki of 4800 nM. Moreover, the values for the CLint scaled at 1 h, 1 µM in [6] and in [10] were 7.83 mL/min/kg and 53.3 mL/min/kg, respectively. Further, the Papp A:B in data set [7] came to 18 ×10⁻⁶ cm/s.

As for `CN1C(=O)CC[C@H]1C(=O)NCc1cccc(C(F)(F)F)c1Cl` [GSK1482160], the IC50 in [1] was determined as 2300 nM; in [4], 1900 nM; in data set [11], 20 nM. Also, the inhibitory constant (Ki) in data set [3] worked out at 510 nM; in data set [5], 5.7 nM. Moreover, the values for the CLint scaled at 1 h, 1 µM in [6] and in data set [10] were 5 mL/min/kg and 16.7 mL/min/kg, respectively. Also, the Papp A:B in data set [7] stood at 20 ×10⁻⁶ cm/s. Also, the efflux ratio in [9] amounted to 0.72.

Consider `O=C(NCC1CCCCCC1)c1cn(CCO)c2ccccc12`, for which the half-maximal inhibitory concentration (IC50) in data set [1] amounted to 240 nM; in data set [4], 1500 nM; in [11], 72 nM. Besides, the intrinsic metabolic clearance (CLint scaled) at 1 h, 1 µM in data set [6] was 883 mL/min/kg; in [10] it was 533 mL/min/kg. Also, in data set [7], the Papp A:B was 5.9 ×10⁻⁶ cm/s. For the same molecule, in data set [9], the efflux ratio turned out to be 0.7.

For `COc1ccc(CC(=O)NC(N/C(=N/C#N)Nc2cccc3ncccc23)C(C)(C)C)cc1OC` (stereo not given), the IC50 in data set [1] came out at 250 nM; in [11], 81 nM. This molecule gave a Ki in [5] of 130 nM. Moreover, the Papp A:B in data set [7] was determined as 0.2 ×10⁻⁶ cm/s.

For the molecule `O=C(Cc1cccc(C(F)(F)F)c1Cl)NC1COc2ncccc21` (stereo not given), the IC50 in [1] was 320 nM; in data set [2] it was 27 nM; in data set [4] it was 260 nM; in data set [11], 5.5 nM. Also, the results for the Ki in data set [5] and in data set [8] were 5.6 nM and 100 nM, respectively. In addition, the intrinsic clearance (CLint scaled) at 1 h, 1 µM in [6] was 26.7 mL/min/kg; in [10], 85 mL/min/kg. In addition, the Papp A:B in [7] worked out at 25 ×10⁻⁶ cm/s. Further, the efflux ratio in data set [9] was 0.83.

As to `O=C(NC[C@@H](c1ccc(Cl)cc1)N1CCOCC1)c1sc(-c2ncccn2)nc1C(F)(F)F`, the IC50 in data set [4] stood at 95 nM.

As to `O=C(NCC12CC3CC(CC(C3)C1)C2)c1cc(CCCNCCCO)ccc1Cl` [AZD9056], the concentration for half-maximal inhibition (IC50) is 1700 nM in data set [1], 4.4 nM in [4] and 3.5 nM in data set [11]. Moreover, the Ki was 130 nM in [3] and 15 nM in [5]. Also, the intrinsic clearance (CLint scaled) at 1 h, 1 µM was 20 mL/min/kg in data set [6] and 43.3 mL/min/kg in data set [10]. Moreover, the Papp A:B in [7] came to 0.7 ×10⁻⁶ cm/s. Besides, the efflux ratio in data set [9] came to 17.

Consider `CN1CCc2c(cccc2C(=O)NCC2(N3CCN(c4ccccc4)CC3)CCCCC2)C1`, for which, in data set [7], the Papp A:B stood at 0.25 ×10⁻⁶ cm/s. Further, the efflux ratio in data set [9] was 1.1. The molecule also showed a CLint scaled at 1 h, 1 µM in [10] of 200 mL/min/kg.

As to `COC[C@H](O)Cn1c(=O)cnn(-c2ccc(Cl)c(C(=O)NCC3(O)CCCCCC3)c2)c1=O` [CE-224535], the IC50 in [1] turned out to be 660 nM; in [4], 470 nM; in data set [11], 0.76 nM. The Papp A:B in [7] turned out to be 0.6 ×10⁻⁶ cm/s.

As to `Clc1cccc(-c2nnnn2Cc2cccnc2)c1Cl`, the IC50 in data set [1] was found to be 2900 nM; in data set [4], 910 nM; in data set [11] it was 2100 nM. In addition, the inhibition constant (Ki) in [3] was 200 nM; in [5], 68 nM. Also, the intrinsic clearance (CLint scaled) at 1 h, 1 µM in data set [6] is 16.7 mL/min/kg; in data set [10] it was 767 mL/min/kg.

Consider `C[C@H](N/C(=N/C#N)Nc1cccc2ncccc12)c1ccccc1`, for which the IC50 in [2] stood at 15 nM; in data set [4] it was 6.1 nM. The inhibition constant Ki in data set [3] turned out to be 3.9 nM. The figures for the intrinsic metabolic clearance (CLint scaled) at 1 h, 1 µM in [6] and in data set [10] were 23.3 mL/min/kg and 71.7 mL/min/kg, respectively. For the same molecule, the Papp A:B in [7] came out at 9.3 ×10⁻⁶ cm/s.

For `O=C(NCC1(N2CCN(c3ccccc3)CC2)CCOCC1)c1cccnc1Sc1ccccc1`, the IC50 was determined as 0.65 nM in [1], 4.7 nM in data set [4] and 35 nM in [11]. Moreover, in data set [3], affinity was put at a Ki of 98 nM. The CLint scaled at 1 h, 1 µM in data set [6] is 283 mL/min/kg; in [10], 433 mL/min/kg. Also, in data set [7], the Papp A:B was 11 ×10⁻⁶ cm/s. For the same molecule, in data set [9], the efflux ratio is 1.1.
